NPY-Y2 PAM-ag = human NPY-Y2 potentiation or agonism, primary screen. hit rate 0.45% among 220,000. AID 1359. activation, % at 3.6 µM. cells expressing NPY-Y2, potentiator/agonist read-out; in the data active = activation above about 27%;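 also: cells stimulated with NPY near EC25 plus isoproterenol at EC100; 0% = vehicle plus submaximal agonist and 100% = vehicle plus saturating agonist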
Hsp70 activator = switches on Hsp70 transcription; HeLa Hsp70 promoter luciferase reporter, luminescence; scaled: vehicle 0, proteasome-inhibitor control 100%; activation, % at 10 µM; hit rate 0.04% among 200,000; AID 1203;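 active = activation above the mean across all tested compounds plus 3 SD, cutoff set per campaign, cut at about 5.5% in these data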;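 also: 100% = MG132 at 30 µM as the positive control and 0% = DMSO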
Wee1 stabilizer = blocks degradation of human Wee1 kinase. P30291. hit rate 1.2% among 220,000. HeLa Luc-Wee1K328M stability, luciferase luminescence; 100% = proteasome inhibitor MG132 effect. reporter increase, % at 5 µM;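 active = activation above the mean of all tested compounds plus 3 SD, set per screening run, cut at about 8.8% in these data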;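 also: cells exposed to compound for 20 h before luminescence read; 0% = DMSO alone and 100% = MG132 at 30 µM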
NPY-Y2 antag = antagonists of human neuropeptide Y receptor Y2 | inhibition, % at 2.7 µM | hit rate 0.99% among 140,000 | AID 793 | NPY-Y2 expressing cells, antagonist mode | P49146;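 also: 0% = vehicle with agonist challenge and 100% = reference antagonist with challenge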
NPY-Y1 PAM-ag = potentiates or activates human NPY-Y1 receptor | activation, % at 3.6 µM | NPY-Y1 expressing cells, potentiator/agonist activation | AID 1304 | hit rate 0.37% among 220,000 | P25929; in the data active = activation above about 33%, passing the limit was not always enough;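 also: cells stimulated with NPY at EC10 then isoproterenol at EC100; 0% = low agonist plus stimulus and 100% = saturating agonist plus stimulus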
Target sequence (P25929 whole entry, looked up): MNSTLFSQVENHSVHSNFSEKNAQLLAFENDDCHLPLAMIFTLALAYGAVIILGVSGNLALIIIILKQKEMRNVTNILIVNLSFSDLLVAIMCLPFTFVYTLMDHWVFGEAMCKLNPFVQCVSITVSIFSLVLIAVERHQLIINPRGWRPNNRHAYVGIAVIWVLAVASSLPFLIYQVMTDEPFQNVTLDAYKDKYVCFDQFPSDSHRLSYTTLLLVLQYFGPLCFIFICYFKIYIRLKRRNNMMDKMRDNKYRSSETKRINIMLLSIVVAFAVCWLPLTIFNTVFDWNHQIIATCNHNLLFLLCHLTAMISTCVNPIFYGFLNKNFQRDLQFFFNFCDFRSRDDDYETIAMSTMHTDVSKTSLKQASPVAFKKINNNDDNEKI
NPY Y1 blocker = blocks the human neuropeptide Y Y1 receptor; HEK293-CNG Y1 cells, membrane potential fluorescence; NPY at EC95, then isoproterenol; inhibition, % at 3.6 µM; hit rate 1% among 200,000; AID 1040;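 active = inhibition above the campaign mean inhibition of all tested compounds plus 3 SD, cut at about 20% in these data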;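 also: 0% = DMSO wells given NPY plus isoproterenol and 100% = isoproterenol alone without NPY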
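Test system – HEK293 Y1/CNG channel cell line · Also added – NPY agonist 25 nM, then isoproterenol 1 µM plus Ro 20-1724 25 µM · Compound dosing – one concentration, 3.6 µM, in 0.4% DMSO · Schedule – compound incubation 1 h at room temperature, readout 45 min post-stimulation · Technique – fluorescence, membrane potential probe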
NPY-Y1 ant conf = human NPY-Y1 antagonism, confirmation | AID 1254 | shares compounds with NPY Y1 blocker | hit rate 21% among 1,200 | HEK293-CNG NPY-Y1, membrane potential fluorescence, cAMP; NPY challenge against isoproterenol-raised cAMP | inhibition, % at 3.6 µM; in the data active = inhibition above about 20%;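 also: 0% = vehicle with agonist plus stimulus and 100% = stimulus alone without agonist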
NPY-Y2 antag ct = counter-screen for NPY-Y1 antagonists: human NPY-Y2 antagonism. HEK293 NPY-Y2 CNG membrane potential fluorescence; cells given NPY, then isoproterenol. shares compounds with NPY Y1 blocker. hit rate 28% among 1,200. inhibition, % at 3.6 µM;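 also: 0% = DMSO with agonist challenge and 100% = reference antagonist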
* marks the source's active call; other numbers are inactive results; . = no result given. In the library only some 3% were active in any assay of this set; here they are far more common. Rule as the data show it, unless noted: active = inhibition above about 17%; inactive = the rest.

SMILES | NPY-Y2 PAM-ag | Hsp70 activator | Wee1 stabilizer | NPY-Y2 antag | NPY-Y1 PAM-ag | NPY Y1 blocker | NPY-Y1 ant conf | NPY-Y2 antag ct
Cc1ccccc1NC(=O)c1c(F)c(F)c(F)c(F)c1F | -5 | 0 | 0 | 0 | 8 | -3 | . | .
CCOC(=O)c1c(NC(C)=O)sc2c(OCCN(CC)CC)c(Br)ccc12 | -38 | 0 | 5 | . | -75 | 10 | . | .
OC(COc1ccccc1)CN1CCN(Cc2ccc3c(c2)OCO3)CC1 (stereo not given) | 0 | 0 | 0 | . | 2 | 5 | . | .
Cc1cc(NC(=O)c2cc(-c3ccco3)on2)n(-c2ccccc2)n1 | 11 | 0 | 1 | 0 | 2 | 3 | . | .
CSc1cccc(NS(=O)(=O)c2cccc3nsnc23)c1 | 13 | 0 | -3 | 5 | -7 | 2 | . | .
CCCCOCCCn1cnc2c([nH]c3cc(OC)ccc32)c1=O | -20 | 0 | -2 | 5 | -12 | 2 | . | .
CC(Sc1nnc(-c2ccc(Cl)cc2)n1C)C(N)=O (stereo not given) | 6 | 0 | 3 | -3 | -3 | -5 | . | .
CCCC(C)NC(=O)CSCc1ccc(OC)cc1 (stereo not given) | 1 | 0 | 1 | . | -4 | 1 | . | .
CCOC(=O)C1=C(c2cccc(Oc3ccccc3)c2)NC(=S)NC1C (stereo not given) | 3 | -1 | 5 | 6 | 10 | 0 | . | .
Cc1ccc(Cl)cc1N1CCN(CC(O)COCc2ccco2)CC1 (stereo not given) | -17 | 0 | 1 | 10 | -47 | 21* | 13 | 7
Cc1ccsc1-c1nc(CSCC(=O)NCc2ccc3c(c2)OCO3)c(C)o1 | -16 | 0 | -1 | 4 | -5 | 21* | 11 | 8
COc1cc2c(cc1Cl)/C(=C\CCN(C)C)c1ccccc1S2 | -19 | -1 | -1 | 11 | -37 | 29* | 13 | 18*
CCOC(=O)Nc1sc(C)nc1-c1ccccc1 | -14 | 0 | 0 | 4 | 9 | 7 | . | .
O=[N+]([O-])c1ccc(N2CCN(C(=S)Nc3ccc(F)cc3)CC2)cc1 | 14 | 0 | 1 | . | 9 | -4 | . | .
CCOC(=O)c1ccc2nc(Nc3nc4ccc(F)cc4s3)sc2c1 | 0 | -1 | 1 | 3 | 0 | -5 | . | .
COc1cccc(/C(C#N)=C/c2c(-c3ccc(Cl)cc3)nc3c(C)cccn23)c1 | -4 | 0 | 2 | 2 | 0 | 23* | 4 | 2
CCN1CCCC1CNC(=O)C1CCN(Cc2nc(-c3cccc(Br)c3)oc2C)CC1 (stereo not given) | -26 | 0 | -2 | 11 | -21 | 21* | 9 | 16
Cc1noc(C)c1CSc1nnc(-c2ccccc2F)n1CCc1ccccc1 | 9 | 0 | -2 | 12 | -15 | 20* | 4 | 4
COc1ccc2c(c1)C(SCC(=O)NCCc1ccc(Cl)cc1)CC(C)(C)O2 (stereo not given) | -4 | 0 | 2 | 3 | -12 | 2 | . | .
CCOC(=O)C1(CCOc2ccccc2)CCN(Cc2cccn2-c2ncccn2)CC1 | -25 | 0 | 5 | . | -10 | 25* | 11 | 12
CCOC(=O)CN1C(=O)N[C@H](c2ccc(Br)cc2)C(C(C)=O)=C1C | -9 | 0 | 5 | 11 | -16 | 24* | 4 | 6
Cc1ccccc1OCCCn1c(=O)sc2ccccc21 | -12 | 0 | 1 | 11 | -54 | 27* | 5 | 7
O=C(CSc1nnc(Cc2ccccc2)n1Cc1ccco1)NC12CC3CC(CC(C3)C1)C2 | 1 | -1 | 4 | 10 | 4 | 23* | 5 | 4
CCCC1Cc2c(sc(N)c2C#N)CO1 (stereo not given) | -20 | 0 | 6 | . | 0 | 5 | . | .
CCCCOC(=O)c1ccc(NC(=S)NC(=O)c2c(Cl)cnn2C)cc1 | -15 | 0 | -2 | 8 | -36 | 25* | 9 | 12
SMILES | NPY-Y2 PAM-ag | Hsp70 activator | Wee1 stabilizer | NPY-Y2 antag | NPY-Y1 PAM-ag | NPY Y1 blocker | NPY-Y1 ant conf | NPY-Y2 antag ct
O=C(O)CC/C(=N\NC(=O)CNC(=O)c1ccc(F)cc1)c1ccccc1 | -28 | . | -2 | . | -19 | . | . | .
O=C(CSc1nncc2ccccc12)N1CCCCC1 | 13 | 0 | 2 | . | 10 | 0 | . | .
Cc1ccccc1-c1nc(CN2CCC(C(=O)NCCCN3CC(C)CC(C)C3)CC2)c(C)o1 (stereo not given) | -21 | 0 | -2 | 15 | -78 | 23* | 15 | 24*
COc1ccc(C2C(Oc3ccccc3)C(=O)N2c2cc(C)ccc2C)cc1OC (stereo not given) | -4 | 0 | -3 | 10 | 4 | 22* | 19 | 9
CC(C)c1ccc(-c2nnn(CCC#N)n2)cc1 | -10 | 0 | -1 | . | 1 | 2 | . | .
COc1cccc(CN2CCN(Cc3cccc4nonc34)CC2CCO)c1 (stereo not given) | -3 | 0 | -2 | . | -1 | -2 | . | .
CCOC(=O)c1c(NC(=O)CN(CC)CC)sc2c1CCC2 | 3 | 0 | 2 | -1 | -4 | 4 | . | .
O=C(Nc1ccc2nc(-c3ccc(Br)o3)[nH]c2c1)c1cccs1 | -19 | 0 | 2 | 6 | -14 | 21* | 2 | 8
Cn1cccc1/C=C1\SC(=Nc2ccc(O)cc2)NC1=O | -13 | . | -1 | . | 10 | . | . | .
Cc1cc2oc(C(=O)NCc3ccc4c(c3)OCO4)c(C)c2cc1C | -32 | 0 | 0 | 15 | -74 | 28* | 23* | 18*
CCC(Oc1ccc(C)c(C)c1)C(=O)O (stereo not given) | -3 | 0 | 0 | 6 | -6 | 23* | 5 | 6
O=C(Nc1ccccc1)NC(Cc1ccc(O)cc1)C(=O)O (stereo not given) | -2 | 0 | -3 | . | 9 | -6 | . | .
Cc1nc(NCCc2ccccc2F)c(C#N)c(C)c1[N+](=O)[O-] | -6 | 0 | 0 | 6 | -15 | 29* | 8 | 3
Cc1c(C(=O)Nc2nc3ccccc3[nH]2)oc2ccccc12 | 0 | 0 | 4 | 5 | -1 | 3 | . | .
COc1ccc(S(=O)(=O)N(C)CC(=O)Nc2c(F)cccc2F)cc1 | -6 | -1 | -3 | 3 | -24 | -1 | . | .
OCC1(CCc2ccccc2)CCN(Cc2cc(F)ccc2-n2cccn2)CC1 | -20 | 0 | -3 | . | -12 | 23* | 14 | 11
Cn1c(Oc2ccccc2NCc2cccc(Br)c2)cc(=O)n(C)c1=O | -9 | 0 | 1 | 5 | -12 | 25* | 11 | 6
